From article PMC9884087 (Journal of Medicinal Chemistry, 2023) come the findings set out here.

For one data set, the target named is TcCYP51 (Trypanosoma cruzi, UniProt Q7Z1V1). The data set can be described thus: Fluorescence-based Trypanosoma cruzi CYP51 inhibition assay. The note with it: concentrations up to and including 100 μM. Type of data set: biochemical.
Data set [1] can be described thus: Mouse pharmacokinetic study. Type of data set: in vivo. The note with it: for clearance: female, Balb/c, mouse, plasma, iv. A digest of the protocol:
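Female Balb/c mice received test compound i.v. plus p.o., either 1 and 50 mg/kg or 2 and 12.5 mg/kg (n = 3 mice per route). Some arms were pretreated with 1-aminobenzotriazole (50 mg/kg p.o., 2 h before dosing) as a cytochrome P450 inhibitor; others had none. Blood concentration–time profiles were obtained.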

A short description of another data set: Mouse cassette dosing PK. Type of data set: in vivo. The note with it: male, ICR, plasma, iv, 0.1 mg/kg.
For data set [2], the system named is T. cruzi strain (CL Brener). The data set can be described thus: In vivo efficacy, bioluminescent acute T. cruzi infection in BALB/c mice. Details: species or system Trypanosoma cruzi. The note with it: 50 mg/kg BID p.o. 5 days. The gist of the method: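 Female BALB/c mice, 7–8 weeks old, housed specific-pathogen-free, infected i.p. with 1 × 10³ CL Brener trypomastigotes from SCID mouse blood. The parasites constitutively express the red-shifted luciferase PpyRE9h. From day 14 post-infection (acute peak), mice (n = 3) received test compound orally at 50 mg/kg twice daily for 5 days. Parasite burden was tracked by in vivo bioluminescence imaging against untreated controls through day 18, with animals observed for adverse effects.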

Data set [3] can be described thus: Mouse preliminary tolerability study. Type of data set: in vivo. A digest of the protocol: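 Dosing was oral, twice daily, for 5 days. Recorded: mortality, clinical observations (e.g. temperature to touch, posture, gait, activity), body weight and weight gain, food consumption, and gross pathology.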
For data set [4], the system named is panel of 35 known-liability targets including GPCRs and ion channels. Put plainly: Known-liability off-target panel. The note with it: 300 kinases at 1 μM and 35 known-liability targets at 10 μM.
The mark [5] stands for this setting: single p.o. dose 50 mg/kg, no ABT, 50 mg/kg.

Sequence of TcCYP51 (Q7Z1V1 whole entry): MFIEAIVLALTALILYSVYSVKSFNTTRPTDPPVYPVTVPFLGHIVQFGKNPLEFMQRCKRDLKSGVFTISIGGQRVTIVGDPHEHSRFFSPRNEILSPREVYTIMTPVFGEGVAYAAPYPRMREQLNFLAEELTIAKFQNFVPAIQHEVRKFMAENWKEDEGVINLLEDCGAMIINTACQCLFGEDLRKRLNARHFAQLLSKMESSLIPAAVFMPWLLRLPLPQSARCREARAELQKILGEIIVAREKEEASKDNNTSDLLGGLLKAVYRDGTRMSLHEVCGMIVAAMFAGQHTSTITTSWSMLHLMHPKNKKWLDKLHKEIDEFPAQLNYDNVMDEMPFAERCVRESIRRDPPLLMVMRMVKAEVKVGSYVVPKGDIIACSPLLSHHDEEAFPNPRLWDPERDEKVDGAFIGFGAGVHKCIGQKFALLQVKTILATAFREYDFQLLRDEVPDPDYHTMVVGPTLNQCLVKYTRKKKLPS

`Fc1ccc(C2CCN(c3nc(-c4ccccn4)nc4ccccc34)C2)cc1` (stereo not shown) [Compound 83, 4-[3-(4-Fluorophenyl)pyrrolidin-1-yl]-2-(pyridin-2-yl)quinazoline]: the TcCYP51 inhibitory activity entry at TcCYP51 was “no inhibitory activity”.
Usually clearance stands for the volume of plasma or blood freed of the substance per unit of time. Lower therefore signals a low capacity for elimination. Take `c1ccc(-c2nc(N3CCC(c4ccccn4)C3)c3ccccc3n2)nc1` (stereo not shown) [Compound 85, 2-(pyridin-2-yl)-4-(3-(pyridin-2-yl)pyrrolidin-1-yl)quinazoline]: the figures for the clearance (in data set [1] (2 mg/kg); in the data set “Mouse cassette dosing PK”) were 4.9 mL/min/kg and 38.5 mL/min/kg, respectively. Moreover, the “tolerability (single p.o. dose)” value is “adverse tolerability events were observed after the single dose” in data set [1] (single dose 12.5 mg/kg p.o. with ABT 50 mg/kg p.o. 2 h prior); “poor” in data set [1] (single dose 12.5 mg/kg p.o. with ABT 50 mg/kg p.o. 2 h prior, listed as 85 + ABT); “no adverse issues were noted” in data set [1] (setting [5]). The “adverse effects during treatment of infected mice” value in data set [2] is reported as “no adverse effects were observed”. Further, the “no-observed-adverse-effect-level (NOAEL)” value in data set [3] (BID p.o. 5 days, female mice) was 100 mg/kg/dose (BID). In addition, the multiday tolerability observations result in data set [3] (female Balb/c mice, 10, 50, 100 mg/kg/dose BID p.o. up to 5 days, 1 animal/group) is “well tolerated”.
As for `CC(C)(Nc1nc(-c2ccccn2)nc2ccccc12)c1ccccn1` [Compound 54, 2-(Pyridin-2-yl)-N-(2-(pyridin-2-yl)propan-2-yl)quinazolin-4-amine], the clearance in data set [1] (1 mg/kg) amounted to 12.4 mL/min/kg. Moreover, the “tolerability (single p.o. dose)” value in data set [1] (setting [5]) was “No adverse reactions or compound-related side effects were observed”. The off-target activity entry in data set [4] is “no known off-target activity with the exception of 5HT-1A antagonism”. Also, the “tolerability (5 days BID p.o.)” value in data set [3] (healthy mice, 10, 50, 100 mg/kg BID p.o., 5 days) is “poor”.
